According to ChEMBL document CHEMBL3227953, “Potential antitumor agents. 30. Mutagenic activity of some 9-anilinoacridines: relationships between structure, mutagenic potential, and antileukemic activity” (J Med Chem, 1979):

Legend:
[1] = tested on: Salmonella typhimurium; assay: Mutagenic activity in Salmonella typhimurium TA1537 assessed as mutation frequency at 10^4 times D50 after 1 hr; assay type: toxicity, organism-based; settings: salmonella enterica subsp. enterica serovar typhimurium
How it was run: (§1)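 Overnight L-broth culture (0.5 mL) exposed to drug (from 50% ethanol) in 10 mL L broth, 37 °C shaking, 1 h; concentration range from non-toxic to clearly toxic. Cells spun, resuspended in saline, plated in triplicate on minimal plates (1 mM histidine, biotin) and, diluted 1 in 10^4, on L-broth plates; 37 °C, 2 days. D50 interpolated from log % survival vs dose; mutation frequency = 100(MT − MC)/S50, background-corrected.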

[2] = Toxicity in Salmonella typhimurium TA1537 assessed as growth inhibition after 1 hr; assay type: organism-based; settings: salmonella enterica subsp. enterica serovar typhimurium, read-out: D50
How it was run: (§2)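 Overnight shaken L-broth culture from frozen stock. 0.5 mL culture in L broth (10 mL total) with a range of drug concentrations, from nontoxic to clearly toxic, in 50% ethanol. Shaken at 37 °C for 1 h, centrifuged, resuspended in saline, diluted 1 in 10^4, plated in triplicate on L-broth plates, 37 °C, 2 days. Survival = 100Nt/Nc vs untreated. D50 from linear fit of log survival vs dose.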

[3] = tested on: Salmonella typhimurium; assay: Mutagenic activity in Salmonella typhimurium TA98 assessed as mutation frequency at 10^4 times D50 after 1 hr; assay type: toxicity, organism-based; settings: salmonella enterica subsp. enterica serovar typhimurium; how it was run: as §1
[4] = Toxicity in Salmonella typhimurium TA100 assessed as growth inhibition after 1 hr; assay type: organism-based; settings: salmonella enterica subsp. enterica serovar typhimurium, read-out: D50; how it was run: as §2
[5] = Toxicity in Salmonella typhimurium TA98 assessed as growth inhibition after 1 hr; assay type: organism-based; settings: salmonella enterica subsp. enterica serovar typhimurium, read-out: D50; how it was run: as §2
[6] = tested on: Salmonella typhimurium; assay: Mutagenic activity in Salmonella typhimurium TA100 assessed as mutation frequency at 10^4 times D50 after 1 hr; assay type: toxicity, organism-based; settings: salmonella enterica subsp. enterica serovar typhimurium; how it was run: as §1

Row | Compound | log(M50) [1] | GI50 at 1 h [2] | M50 [3] | M50 [1] | GI50 at 1 h [4] | GI50 at 1 h [5] | M50 [6]
1 | CCNc1ccc(Nc2c3ccccc3nc3ccccc23)cc1.Cl | 1.88 | 100 µM |  |  |  |  | 
2 | CCCCCS(=O)(=O)Nc1ccc(Nc2c3ccccc3nc3ccccc23)cc1.Cl | 0.6 | 15.6 µM |  |  |  |  | 
3 | CCCCS(=O)(=O)Nc1ccc(Nc2c3ccccc3nc3c(C(N)=O)cccc23)c(OC)c1.Cl | 0 | 330 µM |  |  |  |  | 
4 | CCCCCCS(=O)(=O)Nc1ccc(Nc2c3ccccc3nc3ccccc23)c(OC)c1.CS(=O)(=O)O | 0 | 15.3 µM |  |  |  |  | 
5 | CCS(=O)(=O)Nc1ccc(Nc2c3ccccc3nc3c(C(N)=O)cccc23)c(OC)c1.Cl | 0.18 | 467 µM |  |  |  |  | 
6 | COc1cccc2c1C(=O)c1c(O)c3c(c(O)c1C2=O)C[C@@](O)(C(=O)CO)C[C@@H]3O[C@H]1C[C@H](N)[C@H](O)[C@H](C)O1 [DOXORUBICIN] | 0 | 16.3 µM | 14% | 0% | 11.3 µM | 6.1 µM | 0.5%
7 | CCCS(=O)(=O)Nc1ccc(Nc2c3ccccc3nc3c(C(N)=O)cccc23)c(OC)c1.Cl | 0 | 642 µM |  |  |  |  | 
8 | CCCCCS(=O)(=O)Nc1ccc(Nc2c3ccccc3nc3cc(NC(C)=O)ccc23)cc1.CS(=O)(=O)O | -0.1 | 17.7 µM |  |  |  |  | 
9 | COc1cccc2c1C(=O)c1c(O)c3c(c(O)c1C2=O)C[C@@](O)(C(C)=O)C[C@@H]3O[C@H]1C[C@H](N)[C@H](O)[C@H](C)O1 [DAUNORUBICIN] | 0 | 7.4 µM | 20% | 0% | 11.1 µM | 13.1 µM | 4.5%
10 | CCCCCCS(=O)(=O)Nc1ccc(Nc2c3ccccc3nc3cc(NC(C)=O)ccc23)cc1.CS(=O)(=O)O | 0 | 3.1 µM |  |  |  |  | 
11 | COc1cc(NS(C)(=O)=O)ccc1Nc1c2ccccc2nc2c(C(N)=O)cccc12.Cl | -0.7 | 698 µM |  |  |  |  | 
12 | CCCCCCS(=O)(=O)Nc1ccc(Nc2c3ccccc3nc3ccccc23)cc1.Cl | 0.3 | 9.4 µM |  |  |  |  | 
13 | CCCS(=O)(=O)Nc1ccc(Nc2c3ccccc3nc3cc(NC(C)=O)ccc23)cc1.CS(=O)(=O)O | 0 | 114 µM |  |  |  |  | 
14 | CCCCCS(=O)(=O)Nc1ccc(Nc2c3ccccc3nc3ccccc23)c(OC)c1.CS(=O)(=O)O | 0 | 21.1 µM |  |  |  |  | 
15 | CC(=O)Nc1ccc2c(Nc3ccc(NS(C)(=O)=O)cc3)c3ccccc3nc2c1.CS(=O)(=O)O | -0.22 | 282 µM |  |  |  |  | 
16 | CCCCNc1ccc(Nc2c3ccccc3nc3ccccc23)cc1.Cl | 1 | 9.8 µM |  |  |  |  | 
17 | CCS(=O)(=O)Nc1ccc(Nc2c3ccccc3nc3ccccc23)c(OC)c1.CS(=O)(=O)O | -0.3 | 93.2 µM |  |  |  |  | 
18 | CCCCS(=O)(=O)Nc1ccc(Nc2c3ccccc3nc3ccccc23)c(OC)c1.CS(=O)(=O)O | 0 | 69.7 µM |  |  |  |  | 
19 | CCCCS(=O)(=O)Nc1ccc(Nc2c3ccccc3nc3cc(NC(C)=O)ccc23)cc1.CS(=O)(=O)O | -0.3 | 148 µM |  |  |  |  | 
20 | CCCNc1ccc(Nc2c3ccccc3nc3ccccc23)cc1.Cl | 1.67 | 98.9 µM |  |  |  |  | 
21 | CS(=O)(=O)Nc1ccc(Nc2c3ccccc3nc3ccccc23)cc1.Cl | 2.1 | 110 µM | 0% | 127% | 194 µM | 180 µM | 0%
22 | CCCS(=O)(=O)Nc1ccc(Nc2c3ccccc3nc3ccccc23)c(OC)c1.CS(=O)(=O)O | -0.7 | 77.6 µM |  |  |  |  | 
23 | CCS(=O)(=O)Nc1ccc(Nc2c3ccccc3nc3ccccc23)cc1.Cl | 2 | 81.6 µM |  |  |  |  | 
24 | CCS(=O)(=O)Nc1ccc(Nc2c3ccccc3nc3cc(NC(C)=O)ccc23)cc1.CS(=O)(=O)O | 0 | 221 µM |  |  |  |  | 
25 | CCCCS(=O)(=O)Nc1ccc(Nc2c3ccccc3nc3ccccc23)cc1.Cl | 0.78 | 49.3 µM |  |  |  |  | 
26 | CCCCCCNc1ccc(Nc2c3ccccc3nc3ccccc23)cc1.Cl | -1 | 4.4 µM |  |  |  |  | 
27 | CCCS(=O)(=O)Nc1ccc(Nc2c3ccccc3nc3ccccc23)cc1.Cl | 1.67 | 50.1 µM |  |  |  |  | 
28 | Br.CNc1ccc(Nc2c3ccccc3nc3ccccc23)cc1 | 2.05 | 82 µM |  |  |  |  | 
29 | CCCCCS(=O)(=O)Nc1ccc(Nc2c3ccccc3nc3c(C(N)=O)cccc23)c(OC)c1.Cl | 0 | 466 µM |  |  |  |  | 
